Among the data in ChEMBL document CHEMBL1144236, “Synthesis of 1-arylpiperazyl-2-phenylcyclopropanes designed as antidopaminergic agents: cyclopropane-based conformationally restricted analogs of haloperidol” (Bioorg Med Chem, 2008) are Ki and Ratio Ki values, retold here.

SMILES strings stand for the structures.

Experiment [1] in a line: Displacement of [3H]YM-09151-2 from human dopamine D4.2 receptor in membrane suspensions by liquid scintillation counter.
Experiment [2] is described as follows: Displacement of [3H]prazosin from adrenergic alpha1 receptor in ICR mouse brain homogenate. The format is tissue-based. Put shortly:
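Brain tissue was homogenized in 19 vol. of 50 mM Tris–HCl pH 7.5 and centrifuged at 40,000g for 15 min, then the pellet was washed once and resuspended in 24 vol. buffer. Homogenate (about 400 protein) was incubated with [3H]prazosin (0.05–1 nM) for 1 h at 20 °C. Binding was ended by rapid filtration, with filter-bound radioactivity counted by liquid scintillation.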

In another experiment the target is D(2) dopamine receptor (Homo sapiens, UniProt P14416). In words: Displacement of [3H]YM-09151-2 from human dopamine D2S receptor in membrane suspensions by liquid scintillation counter.
The species named for the next experiment is Homo sapiens. In words: Selectivity ratio of Ki for human dopamine D2S receptor to Ki for human dopamine D4.2 receptor.

Sequence of D(2) dopamine receptor (P14416 whole entry): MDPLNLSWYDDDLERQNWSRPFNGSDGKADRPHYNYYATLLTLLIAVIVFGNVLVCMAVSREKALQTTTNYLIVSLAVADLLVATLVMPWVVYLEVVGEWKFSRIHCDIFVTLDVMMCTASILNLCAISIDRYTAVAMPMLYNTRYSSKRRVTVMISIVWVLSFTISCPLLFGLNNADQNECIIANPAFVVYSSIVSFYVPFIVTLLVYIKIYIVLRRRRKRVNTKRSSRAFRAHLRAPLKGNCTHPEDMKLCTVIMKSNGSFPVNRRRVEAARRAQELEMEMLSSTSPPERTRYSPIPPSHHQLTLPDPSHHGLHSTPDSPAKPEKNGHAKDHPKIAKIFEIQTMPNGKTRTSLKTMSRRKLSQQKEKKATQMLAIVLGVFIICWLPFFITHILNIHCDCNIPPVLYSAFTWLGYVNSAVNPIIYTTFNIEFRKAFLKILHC

As to `Cc1ccc(N2CCN(C[C@H]3C[C@@H]3c3ccccc3)CC2)c(C)c1`, the results for the Ki in experiment [1] and in experiment [2] were 130 nM and 432 nM, respectively.

Take `Cc1ccc(N2CCN(C[C@@H]3C[C@@H]3c3ccccc3)CC2)c(C)c1`: the Ki in experiment [1] came to 2050 nM; in experiment [2], 537 nM.

Turning to `Cc1ccc(N2CCN([C@@H](C)[C@H]3C[C@]3(C)c3ccccc3)CC2)c(C)c1`, the Ki at D(2) dopamine receptor was above 10000 nM; in experiment [1], 4190 nM; in experiment [2], 250 nM. Also, the Ratio Ki in the experiment filed under Homo sapiens is above 2.4.

As for `O=C(CCCN1CCC(O)(c2ccc(Cl)cc2)CC1)c1ccc(F)cc1` [HALOPERIDOL], in experiment [1], the Ki was determined as 9.32 nM.

Regarding `Cc1ccc(N2CCN(C[C@H]3C[C@]3(C)c3ccccc3)CC2)c(C)c1`, the Ki at D(2) dopamine receptor is above 10000 nM; in experiment [1], 236 nM; in experiment [2], 906 nM. Also, in the experiment filed under Homo sapiens, the Ratio Ki was above 42.

As for `Cc1ccc(N2CCN([C@H](C)[C@H]3C[C@]3(C)c3ccccc3)CC2)c(C)c1`, the Ki is above 10000 nM at D(2) dopamine receptor, 4660 nM in experiment [1] and 401 nM in experiment [2]. Besides, in the experiment listed under Homo sapiens, the Ratio Ki is above 2.1.

In the case of `Cc1ccc(N2CCN(C[C@H]3C[C@H]3c3ccccc3)CC2)c(C)c1`, the Ki in experiment [1] turned out to be 897 nM; in experiment [2] it was 521 nM.
